KCC2 mod – modulators of human KCC2 chloride dependent transport. Q9H2X9. 190,000 compounds, 2.2% hits. B-score of Tl+ flux slope (higher = more flux/activation; lower = inhibition) at 10 µM. KCC2 cells, thallium flux FluoZin-2 fluorescence;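 active = thallium flux slope and its plate-corrected score both differing from the plate sample mean at a set confidence after two filtering rounds, in either direction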;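 also: slope of fluorescence scaled to starting intensity during 10 to 20 s after thallium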
V-ATPase pHluor – alters yeast V-ATPase proton transport; S. cerevisiae, pHLuorin cytosolic pH fluorescence; response, % at 10 µM; 350,000 compounds, 0.37% hits; AID 504577; in the data active = response mostly above about 7.3%, no sharp cut-off; inactive = mostly below about 5.4%; also: actives read high
p-CIP stab down – lowers stability of the mouse p/CIP coactivator protein | Q05BA5 | F442A p/CIP-EGFP cells, EGFP fluorescence, 16 h | decrease of EGFP signal, % at 10 µM | 290,000 compounds, 0.01% hits;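 active = EGFP signal decrease of at least 30% at 10 µM or well 3 SD below plate mean, unless failing retest; inactive = the rest, including hits failing retest or dose response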
Dynein transport – dynein cargo transport inhibition; z-score, hits read low; AID 1381; 3617.4 mouse cells, GR-EGFP nuclear translocation imaging; test concentration mostly 20 µM; stimulated with dexamethasone, 1 µM; stronger effect = lower value; 220,000 compounds, 0.47% hits;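 active = plate z-score of nuclear minus cytoplasmic receptor signal below a set negative limit, without overly bright fluorescence or cell loss, cut at about -3.5 in these data, passing the limit was not always enough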;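 also: z-score of nuclear minus cytoplasmic ring GR-EGFP intensity difference per well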
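Buffer or medium: tet-free medium with charcoal-stripped serum / Also added: dexamethasone agonist, 1.0 µM final, for 30 min / Timing: induction 48 h, compound 1 h, agonist 30 min / Measured by: high-content fluorescence imaging after fixation / Read-out: nuclear-to-cytoplasmic GR-EGFP distribution per well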
ABCB6 inh MLPCN – human ABCB6 transporter inhibition; fluorescence ratio to DMSO, % at 10 µM; K562-ABCB6 porphyrin accumulation, flow cytometry, 1 h; stronger effect = lower value; 360,000 compounds, 0.19% hits; Q9NP58;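 active = fluorescence ratio to DMSO below 75%, the collection mean minus 3 SD; inconclusive = too few cells collected in the well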;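 also: signal is porphyrin accumulated inside mitochondria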
Target sequence (Q9NP58 whole entry, looked up): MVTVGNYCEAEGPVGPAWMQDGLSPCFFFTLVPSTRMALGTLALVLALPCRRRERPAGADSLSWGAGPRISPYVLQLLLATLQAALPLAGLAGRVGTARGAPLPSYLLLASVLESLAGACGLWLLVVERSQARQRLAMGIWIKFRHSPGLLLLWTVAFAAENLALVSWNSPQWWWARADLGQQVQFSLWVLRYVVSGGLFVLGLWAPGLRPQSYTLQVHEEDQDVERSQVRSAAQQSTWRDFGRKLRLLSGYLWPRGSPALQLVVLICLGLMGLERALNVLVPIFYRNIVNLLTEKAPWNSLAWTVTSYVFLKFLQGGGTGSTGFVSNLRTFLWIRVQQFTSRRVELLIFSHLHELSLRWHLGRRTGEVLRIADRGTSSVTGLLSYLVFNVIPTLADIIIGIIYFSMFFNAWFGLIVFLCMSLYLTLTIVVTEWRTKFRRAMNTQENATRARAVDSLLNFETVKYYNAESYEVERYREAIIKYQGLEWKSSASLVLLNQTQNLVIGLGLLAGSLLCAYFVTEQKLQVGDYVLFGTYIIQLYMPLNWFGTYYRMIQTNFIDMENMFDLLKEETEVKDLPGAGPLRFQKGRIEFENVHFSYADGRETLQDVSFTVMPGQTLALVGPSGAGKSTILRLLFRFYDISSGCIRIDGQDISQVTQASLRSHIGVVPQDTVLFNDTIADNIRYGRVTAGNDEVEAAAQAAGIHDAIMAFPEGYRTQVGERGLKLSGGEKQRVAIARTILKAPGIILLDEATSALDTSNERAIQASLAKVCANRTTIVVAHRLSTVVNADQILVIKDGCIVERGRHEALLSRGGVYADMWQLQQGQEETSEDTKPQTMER
KCC2 sec1 – confirmation of human KCC2 transport modulators; shares compounds with KCC2 mod; HEK293-KCC2, thallium flux, FluoZin2 fluorescence; stronger effect = higher value; normalised thallium flux (F/F0 slope) at 10 µM; 3,700 compounds, 15% hits;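 active = thallium flux slope above the same plate's solvent-only control mean plus 3 SD; inconclusive = the two replicate wells disagree; inactive = no significant difference from solvent-only control wells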
KCC2 bumet counter – thallium flux despite bumetanide block in KCC2 cells, secondary assay 3. shares compounds with KCC2 mod. HEK293-KCC2 + bumetanide/ouabain, thallium flux FluoZin2; stronger effect = higher value. normalized thallium flux at 10 µM. 3,700 compounds, 49% hits. AID 1714;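 active = thallium entry rate above the same plate's blocked-transporter control wells by more than 3 SD; inconclusive = the two repeat wells disagree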;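 also: raw slope of fluorescence over initial fluorescence between 10 and 20 s after thallium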
KCC2 sec2 – confirmation of human KCC2 transport modulators; AID 1715; 3,700 compounds, 23% hits; normalized thallium flux at 10 µM; HEK293-KCC2, thallium flux FluoZin2 fluorescence; actives lie on both sides; F/F0 rise rate, 10–20 s post-thallium; shares compounds with KCC2 mod;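 active = thallium flux slope more than 3 SD above or below the plate's solvent-only control mean, mostly below; inconclusive = the two repeat wells disagreed; inactive = no significant shift from solvent-only controls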
HEK293 Tl flux – counter-screen for KCC2 modulators: effect in parental HEK293 cells | shares compounds with KCC2 mod | thallium flux FluoZin2, ouabain; baseline-ratio fluorescence slope, 10–20 s after thallium | thallium flux rate (normalised fluorescence) at 10 µM | 3,700 compounds, 46% hits | AID 1716;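 active = thallium flux rate significantly above the same plate's solvent-only control wells, beyond their mean plus 3 SD; inconclusive = the two replicate wells gave conflicting results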
KCC2 retest ouab – confirmation of human KCC2 modulators with ouabain. 3,700 compounds, 48% hits. raw Tl+ flux slope (below DMSO = inhibition, above = activation) at 10 µM. shares compounds with KCC2 mod. HEK293-KCC2, thallium flux FluoZin2 fluorescence; bidirectional: low = inhibitor, high = activator;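 active = thallium flux slope beyond 3 SD from same-plate DMSO control mean in most replicates, usually higher, sometimes lower; inconclusive = repeat tests gave conflicting results; inactive = no significant difference from controls in most replicates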;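 also: slope of initial-normalized fluorescence between seconds 10 and 20 after thallium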
HEK293 Tl flux2 – counter-screen for KCC2 modulators: effect in parental HEK293 cells; shares compounds with KCC2 mod; thallium flux FluoZin-2 fluorescence slope; thallium flux slope at 10 µM; 3,700 compounds, 33% hits;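 active = thallium flux slope above the same plate's solvent-control mean plus 3 SD in both duplicate wells; inconclusive = duplicate wells that disagreed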;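 also: run without ouabain in cells lacking the KCC2 cotransporter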
A number is an active result; . = inactive; ? = inconclusive; / = no result given. The sample as a whole holds a higher share of hits than the screen did.

SMILES | KCC2 mod | V-ATPase pHluor | p-CIP stab down | Dynein transport | ABCB6 inh MLPCN | KCC2 sec1 | KCC2 bumet counter | KCC2 sec2 | HEK293 Tl flux | KCC2 retest ouab | HEK293 Tl flux2
O=c1nc(SCc2ccccc2Cl)nc(-c2ccc(Cl)cc2)[nH]1 | 67 | . | . | . | . | . | . | . | ? | ? | .
COc1ccccc1/C=C(\NC(=O)c1ccc(OC)c(OC)c1)C(=O)Nc1cc([N+](=O)[O-])ccc1C | 5.2 | . | . | . | . | . | . | . | . | . | .
O=C(Cc1ccccc1Cl)c1ccccc1 | / | . | / | / | . | / | / | / | / | / | /
COc1ccccc1CNn1c(-c2cccc(C)c2)nc2ccccc2c1=O | / | . | . | . | . | / | / | / | / | / | /
CC(C)(C)C1C/C(=C/c2ccccn2)C(=O)/C(=C/c2ccccn2)C1 (stereo not drawn) | -3.4 | . | . | -4.9 | . | . | 0.0094 | . | 0.0095 | . | ?
CNC(=O)C1CC(=O)N(Cc2ccccc2)C(=Nc2ccc(OC)cc2)S1 (stereo not drawn) | / | . | . | . | . | ? | . | . | . | . | .
COc1ccc(C)cc1S(=O)(=O)Nc1cc(Cl)ccc1Cl | 9 | . | . | . | . | . | 0.013 | . | 0.012 | . | 0.013
Cc1[nH]n(-c2ccccc2)c(=O)c1C(=O)c1ccccc1 | 4.4 | . | . | . | . | . | 0.0085 | . | 0.012 | . | 0.014
O=c1ccn([C@@H]2O[C@H](CNCc3cccc4c3sc3ccccc34)[C@@H](O)[C@H]2O)c(=O)[nH]1 | / | / | / | / | . | / | / | / | / | / | /
Cc1ccsc1/C=N/NC(=O)c1ccc([N+](=O)[O-])cc1 | 3.57 | . | . | . | . | . | 0.0156 | . | 0.0107 | . | 0.0134
NC(=O)c1ccc(NC(=O)COC(=O)CCC2CCCC2)cc1 | / | . | / | / | . | / | / | / | / | / | /
O=S(=O)(Nc1ccccc1F)c1cccc(NC(=S)NCCN2CCOCC2)c1 | / | . | / | / | . | / | / | / | / | / | /
CCCCC(NC(C)=O)c1nc2ccccc2n1CCCC (stereo not drawn) | 5.95 | . | . | . | . | . | . | . | ? | . | .
Cc1ccc(S(=O)(=O)Nc2cccc3cccnc23)cc1 | 13 | . | . | . | . | ? | 0.066 | . | 0.02 | 0.035 | ?
O=C(NC(=S)Nc1ccc(CN2CCOCC2)cc1)c1ccc([N+](=O)[O-])cc1 | 4.61 | . | . | . | . | . | 0.00969 | . | 0.0118 | . | 0.0132
COc1ccc2nc(NC(=S)NC(=O)c3ccco3)sc2c1 | 80 | . | . | . | . | 0.03 | 0.14 | 0.03 | 0.075 | 0.097 | 0.039
O=S(=O)(CCCc1ccccc1)c1ncn[nH]1 | 4.7 | . | . | . | . | . | . | . | . | . | .
COc1ccc2c(-c3ccccc3)cc(SC(C)C(N)=O)nc2c1 (stereo not drawn) | 5.47 | . | . | . | . | . | 0.00805 | . | 0.0143 | . | ?
CNC(=O)C[C@@H]1C(=O)N(C2CCCCC2)CC1(C)C | / | . | / | / | . | / | / | / | / | / | /
CCC(C)(C)C1CCC2(CC1)NC(=O)N(CC(=O)Nc1nc(-c3ccc(C)cc3)cs1)C2=O (stereo not drawn) | . | . | . | . | . | / | / | / | / | / | /
O=C(N/N=C/c1ccc([N+](=O)[O-])o1)c1sc2ccccc2c1Cl | 16.8 | . | . | . | . | 0.0185 | 0.102 | . | 0.0192 | 0.0537 | 0.0118
CCCCn1c(NS(=O)(=O)c2ccc(C)cc2)c(S(=O)(=O)c2ccccc2)c2nc3ccccc3nc21 | -6.5 | . | . | . | . | . | 0.017 | . | ? | ? | .
COC(=O)c1ccc2c(=O)n(-c3ccccc3)c(=S)[nH]c2c1 | 11 | . | . | . | . | . | 0.022 | . | 0.021 | 0.025 | 0.023
COc1ccc(-c2csc(NC(=O)c3ccccc3NS(=O)(=O)c3ccc(F)c(F)c3)n2)cc1 | -4.55 | . | . | . | . | 0.00524 | 0.0111 | . | ? | 0.0112 | .
CN(C)CCCNC(=O)/C(=C\c1ccc(-c2ccc(Br)cc2)o1)NC(=O)c1ccccc1 | . | . | . | . | . | / | / | / | / | / | /
SMILES | KCC2 mod | V-ATPase pHluor | p-CIP stab down | Dynein transport | ABCB6 inh MLPCN | KCC2 sec1 | KCC2 bumet counter | KCC2 sec2 | HEK293 Tl flux | KCC2 retest ouab | HEK293 Tl flux2
C=CCNC(=S)Nc1sc2c(c1C#N)CCCC2 | 13.1 | . | . | . | . | . | 0.0211 | . | 0.0178 | 0.0272 | 0.0124
CCOc1ccc(-n2c(C)nc3cc(C(=O)NCCN4CCOCC4)ccc32)cc1 | . | . | . | . | . | / | / | / | / | / | /
C=CCNC(=S)N/N=C/c1ccc(C(F)(F)F)cc1 | 3.5 | . | . | . | . | . | 0.016 | . | ? | ? | ?
O=[N+]([O-])c1cccc(/C=N/n2c(COc3ccccc3)n[nH]c2=S)c1 | 59.1 | . | . | . | . | . | 0.15 | . | 0.0193 | 0.0589 | 0.0122
COc1ccccc1C(NC(=O)C1CCN(CCOc2ccccc2)CC1)c1ccccn1 (stereo not drawn) | / | / | / | / | . | / | / | / | / | / | /
Cc1ccc(C(=O)N(CN2CCCC2=O)c2ccccc2)cc1C | / | . | . | . | . | . | . | . | . | . | .
CCn1c(CNC(=O)COc2ccc(C(C)C)cc2)nnc1SCC(=O)Nc1cc(F)ccc1C | / | . | . | . | . | . | . | . | ? | 0.017 | .
Cc1sc(N)c(C(=O)c2ccccc2)c1C | . | . | . | . | . | / | / | / | / | / | /
CC(=O)c1ccc(Cc2ccc(C(C)=O)s2)s1 | / | . | / | / | . | / | / | / | / | / | /
Cc1ccc(-c2csc(NC(=O)c3ccccc3Cl)c2C(=O)O)cc1 | / | . | . | / | . | / | / | / | / | / | /
Cc1[nH]n(-c2ccccc2)c(=O)c1C(=O)c1ccc(Cl)cc1 | 11 | . | . | . | . | . | 0.021 | 0.04 | 0.022 | 0.03 | 0.024
CC(C)COCC(O)CCC(=O)NNC(=S)Nc1ccccc1 (stereo not drawn) | . | . | . | . | . | / | / | / | / | / | /
O=C(COC(=O)CCCSc1nc2ccccc2[nH]1)NC(=O)NC1CCCC1 | . | . | . | . | . | . | . | . | ? | . | .
O=C(NC(=S)Nc1cnc2ccccc2c1)c1ccccc1 | 21 | . | . | . | . | ? | 0.041 | . | 0.012 | 0.022 | 0.015
CCOC(=O)Cc1csc(NC(=S)NC(=O)c2ccc([N+](=O)[O-])cc2)n1 | 9.84 | . | . | . | . | 0.0162 | 0.0357 | . | 0.0253 | 0.0414 | .
